As a reminder, the MIC is the least concentration at which growth counts as inhibited.

Converted amounts (≈) assume the structure as drawn. Where only a bound is given, the exact number is not on record here.

What all share (assay type): functional
For assay [1], the system named is Acinetobacter baumannii. The assay is described as follows: Antimicrobial activity against Acinetobacter baumannii […] by Etest method. The method in brief: (§1)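 Etest MICs were read following the manufacturer's instructions. A. baumannii 135040 is a blood-culture clinical isolate from a Brazilian ICU (2004); A. baumannii ATCC 19606 served as the reference strain.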

Assay [2] deals with Acinetobacter baumannii. Kind of assay: Antimicrobial activity against Acinetobacter baumannii […] by Etest method in presence of 4 ug/ml beta-lactamase inhibitor clavulanic acid. In short, it runs like this:
as §1

The subject of assay [3] is Acinetobacter baumannii. The assay is described as follows: Antimicrobial activity against Acinetobacter baumannii ATCC 19606 harboring plasmid PH98 by Etest method. The note with it: ATCC 19606 = CIP 70.34 = JCM 6841. In short, it runs like this: (§2)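 MICs of β-lactams determined by Etest following the manufacturer's instructions. Reference strains A. baumannii ATCC 19606 and E. coli TOP10 were tested alongside transformants carrying the cloned blaOXA-143: ATCC 19606 with pPH98 and TOP10 with pPH-1. For pPH-1 constructs, TOP10 transformants were selected on 50 μg/ml amoxicillin plus 30 μg/ml kanamycin.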

The subject of assay [4] is Acinetobacter baumannii. Kind of assay: Antimicrobial activity against Acinetobacter baumannii ATCC 19606 harboring plasmid PH98 by Etest method in presence of 4 ug/ml beta-lactamase inhibitor clavulanic acid. Particulars: ATCC 19606 = CIP 70.34 = JCM 6841. The method in brief: as §2
For assay [5], the system named is Acinetobacter baumannii. The assay is described as follows: Antimicrobial activity against Acinetobacter baumannii ATCC 19606 by Etest method. The note with it: ATCC 19606 = CIP 70.34 = JCM 6841. In short, it runs like this:
as §2

The test system of assay [6] is Acinetobacter baumannii. Kind of assay: Antimicrobial activity against Acinetobacter baumannii ATCC 19606 by Etest method in presence of 4 ug/ml beta-lactamase inhibitor clavulanic acid. The note with it: ATCC 19606 = CIP 70.34 = JCM 6841. In short, it runs like this: as §1
The test system of assay [7] is Escherichia coli. The assay is described as follows: Antimicrobial activity against Escherichia coli TOP10 harboring plasmid PH1 by Etest method. The method in brief:
as §2

In assay [8] the test system is Escherichia coli. The assay is described as follows: Antimicrobial activity against Escherichia coli TOP10 harboring plasmid PH1 by Etest method in presence of 4 ug/ml beta-lactamase inhibitor clavulanic acid. In short, it runs like this: as §2
Assay [9] has as its system Escherichia coli. The assay is described as follows: Antimicrobial activity against Escherichia coli TOP10 by Etest method. In short, it runs like this: as §2
Assay [10] has as its system Escherichia coli. Kind of assay: Antimicrobial activity against Escherichia coli TOP10 by Etest method in presence of 4 ug/ml beta-lactamase inhibitor clavulanic acid. The method in brief: (§3)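 Susceptibility was read by Etest, following the manufacturer's instructions. E. coli TOP10 without plasmid served as the reference host strain.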
The subject of assay [11] is Acinetobacter baumannii. The assay is described as follows: Antimicrobial activity against Acinetobacter baumannii […] by Etest method in presence of 4 ug/ml beta-lactamase inhibitor Tazobactam. In short, it runs like this:
as §1

Assay [12] has as its system Acinetobacter baumannii. The assay is described as follows: Antimicrobial activity against Acinetobacter baumannii ATCC 19606 harboring plasmid PH98 by Etest method in presence of 4 ug/ml beta-lactamase inhibitor Tazobactam. Particulars: ATCC 19606 = CIP 70.34 = JCM 6841. In short, it runs like this: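 Susceptibility by Etest, run according to the manufacturer's instructions. The recipient strain is A. baumannii ATCC 19606 carrying recombinant plasmid pPH98. The same strain without the plasmid served as the reference. MICs for this strain were also determined by agar dilution following CLSI guidelines.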

Assay [13] has as its system Acinetobacter baumannii. The assay is described as follows: Antimicrobial activity against Acinetobacter baumannii ATCC 19606 by Etest method in presence of 4 ug/ml beta-lactamase inhibitor Tazobactam. The note with it: ATCC 19606 = CIP 70.34 = JCM 6841. The method in brief:
as §1

For assay [14], the system named is Escherichia coli. Kind of assay: Antimicrobial activity against Escherichia coli TOP10 harboring plasmid PH1 by Etest method in presence of 4 ug/ml beta-lactamase inhibitor Tazobactam. In short, it runs like this: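 Susceptibility was read by Etest, following the manufacturer's instructions. The test strain was E. coli TOP10 carrying recombinant plasmid pPH-1, which expresses blaOXA-143 from A. baumannii clinical isolate 135040 at a high level. The gene was introduced by Zero Blunt TOPO cloning, and transformants were selected on 50 μg/ml amoxicillin plus 30 μg/ml kanamycin.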

Assay [15] deals with Escherichia coli. Kind of assay: Antimicrobial activity against Escherichia coli TOP10 by Etest method in presence of 4 ug/ml beta-lactamase inhibitor Tazobactam. The method in brief: as §3

In the case of `CC1(C)S[C@@H]2[C@H](NC(=O)[C@H](N)c3ccc(O)cc3)C(=O)N2[C@H]1C(=O)O` [AMOXICILLIN], the MIC with Acinetobacter baumannii [1] is more than 256 µg/mL; in the assay with Acinetobacter baumannii [2], more than 256 µg/mL; in the assay on Acinetobacter baumannii [3] it was more than 256 µg/mL; in the assay with Acinetobacter baumannii [4] it was more than 256 µg/mL; against Acinetobacter baumannii [5] it was 32 µg/mL (≈ 87.6 µM); with Acinetobacter baumannii [6], 8 µg/mL. Further, the MIC against Escherichia coli [7] is more than 512 µg/mL; with Escherichia coli [8] it was more than 512 µg/mL; against Escherichia coli [9] it was 4 µg/mL (≈ 10.9 µM); with Escherichia coli [10], 4 µg/mL.

With `C[C@@H](O)[C@H]1C(=O)N2C(C(=O)O)=C(SCCNC=N)C[C@H]12` [IMIPENEM ANHYDROUS], the MIC with Acinetobacter baumannii [1] is more than 32 µg/mL; in the assay on Acinetobacter baumannii [3] it was 32 µg/mL (≈ 107 µM); in the assay with Acinetobacter baumannii [5] it was 0.19 µg/mL (≈ 0.635 µM); in the assay on Escherichia coli [7] it was 2 µg/mL (≈ 6.68 µM).

As for `CC(C)(O/N=C(\C(=O)N[C@@H]1C(=O)N2C(C(=O)[O-])=C(C[n+]3ccccc3)CS[C@H]12)c1csc(N)n1)C(=O)O` [CEFTAZIDIME], the MIC against Acinetobacter baumannii [1] stood at 256 µg/mL (≈ 468 µM); with Acinetobacter baumannii [3], 2 µg/mL (≈ 3.66 µM); with Acinetobacter baumannii [5], 2 µg/mL (≈ 3.66 µM); against Escherichia coli [7], 0.12 µg/mL (≈ 0.22 µM); against Escherichia coli [9], 0.06 µg/mL (≈ 0.11 µM).

For the compound `CO/N=C(\C(=O)N[C@@H]1C(=O)N2C(C(=O)[O-])=C(C[N+]3(C)CCCC3)CS[C@H]12)c1csc(N)n1` [CEFEPIME], the MIC came out at 4 µg/mL (≈ 8.32 µM) against Acinetobacter baumannii [1], 2 µg/mL (≈ 4.16 µM) in the assay on Acinetobacter baumannii [3], 1 µg/mL (≈ 2.08 µM) in the assay on Acinetobacter baumannii [5] and 0.12 µg/mL (≈ 0.25 µM) against Escherichia coli [7].

As to `CO/N=C(\C(=O)N[C@@H]1C(=O)N2C(C(=O)O)=C(COC(C)=O)CS[C@H]12)c1csc(N)n1` [CEFOTAXIME], the MIC in the assay on Acinetobacter baumannii [1] is more than 256 µg/mL; in the assay on Acinetobacter baumannii [3], 16 µg/mL (≈ 35.1 µM); against Acinetobacter baumannii [5], 8 µg/mL (≈ 17.6 µM); in the assay with Escherichia coli [7], 0.12 µg/mL (≈ 0.263 µM); with Escherichia coli [9], 0.12 µg/mL (≈ 0.263 µM).

With `CC1(C)S[C@@H]2[C@H](NC(=O)[C@H](C(=O)O)c3ccsc3)C(=O)N2[C@H]1C(=O)O` [TICARCILLIN], the minimum inhibitory concentration (MIC) in the assay on Acinetobacter baumannii [1] was more than 256 µg/mL; in the assay with Acinetobacter baumannii [3], more than 256 µg/mL; against Acinetobacter baumannii [5], 4 µg/mL (≈ 10.4 µM); in the assay on Escherichia coli [7], 128 µg/mL (≈ 333 µM); with Escherichia coli [9], 4 µg/mL (≈ 10.4 µM).

Take `C[C@@H](O)[C@H]1C(=O)N2C(C(=O)O)=C(S[C@@H]3CN[C@H](C(=O)N(C)C)C3)[C@H](C)[C@H]12` [MEROPENEM]: the minimum inhibitory concentration (MIC) in the assay with Acinetobacter baumannii [1] is more than 32 µg/mL; against Acinetobacter baumannii [3], 32 µg/mL (≈ 83.4 µM); in the assay with Acinetobacter baumannii [5], 0.19 µg/mL (≈ 0.495 µM); with Escherichia coli [7], 2 µg/mL (≈ 5.22 µM); with Escherichia coli [9] it was 0.12 µg/mL (≈ 0.313 µM).

For the compound `CCN1CCN(C(=O)N[C@@H](C(=O)N[C@@H]2C(=O)N3[C@@H]2SC(C)(C)[C@@H]3C(=O)O)c2ccccc2)C(=O)C1=O` [PIPERACILLIN], the MIC is more than 256 µg/mL against Acinetobacter baumannii [1]; more than 256 µg/mL in the assay on Acinetobacter baumannii [11]; 16 µg/mL (≈ 30.9 µM) in the assay with Acinetobacter baumannii [3]; 8 µg/mL in the assay on Acinetobacter baumannii [12]; 4 µg/mL (≈ 7.73 µM) with Acinetobacter baumannii [5]; 4 µg/mL in the assay on Acinetobacter baumannii [13]. In addition, the MIC amounted to 8 µg/mL (≈ 15.5 µM) against Escherichia coli [7], 2 µg/mL in the assay on Escherichia coli [14], 1 µg/mL (≈ 1.93 µM) in the assay on Escherichia coli [9] and 0.5 µg/mL in the assay with Escherichia coli [15].

These data come from ChEMBL document CHEMBL1649282, “OXA-143, a novel carbapenem-hydrolyzing class D beta-lactamase in Acinetobacter baumannii” (2009).
